Assay results: ChEMBL document CHEMBL1151838, “Isariotins E and F, spirocyclic and bicyclic hemiacetals from the entomopathogenic fungus Isaria tenuipes BCC 12625” (J Nat Prod, 2009); call rule not given here
≈ marks a conversion by molar mass, not a printed value.

Experiments:
[1] = tested on: Mycobacterium tuberculosis; test: Antitubercular activity against Mycobacterium tuberculosis H37Ra after 4 days by microplate alamar blue assay; assay type: functional; details: 96 h
Outline: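 M. tuberculosis H37Ra tested by microplate Alamar Blue assay. MIC was taken as the lowest concentration giving ≥90% growth inhibition.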

Plasmodium falciparum = test: Antiplasmodial activity after 24 hrs against Plasmodium falciparum K1 by [G-3H]hypoxanthine uptake; assay type: functional, organism-based; details: K1, 24 h
Outline: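 P. falciparum K1 tested by a microculture radioisotope technique, with IC50 as the read-out.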

KB = test: Cytotoxicity against human KB cells by SRB assay; assay type: functional, cell-based
Outline: (§1)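 Colorimetric cytotoxicity assay. IC50 given as mean ± SD (n = 3), curve fits with R2 > 0.9. Ellipticine served as positive control.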

[2] = Cytotoxicity against human BC cells by SRB assay; assay type: functional, cell-based; outline: as §1
NCI-H187 = test: Cytotoxicity against human NCI-H187 cells by SRB assay; assay type: functional, cell-based; outline: as §1
Vero = test: Cytotoxicity against african green monkey Vero cells by SRB assay; assay type: cell-based, Chlorocebus sabaeus; outline: as §1
Candida albicans = test: Antifungal activity against Candida albicans; assay type: functional, organism-based
Outline: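 Colorimetric growth-inhibition assay against Candida albicans; IC50 values reported.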

[3] = Homo sapiens, KB, read-out: IC50
[4] = Homo sapiens, BC, read-out: IC50
[5] = Homo sapiens, NCI-H187, read-out: IC50
[6] = Chlorocebus sabaeus, Vero, read-out: IC50

Structure (SMILES)	MIC [1]	IC50 (Plasmodium falciparum)	IC50 (KB; [3])	IC50 [2, 4]	IC50 (NCI-H187; [5])	IC50 (Vero; [6])	IC50 (Candida albicans)	other results
NNC(=O)c1ccncc1 [ISONIAZID]	0.37 µM (≈ 0.0507 µg/mL)	–	–	–	–	–	–	–
C[C@H]1[C@@H](O)O[C@@H]2O[C@@]3(C)CC[C@H]4[C@H](C)CC[C@@H]1[C@@]24OO3 [ARTENIMOL]	–	0.004 µM	–	–	–	–	–	–
Cc1c2ccncc2c(C)c2c1[nH]c1ccccc12 [ELLIPTECINE]	–	–	1.38 µM	1.2 µM	4.4 µM	1.69 µM	–	–
CCCCCCCCC/C=C/C(=O)N[C@H]1C[C@@]2(O)C(=O)C=C[C@@H](Cl)[C@@H]2O[C@H]1O [ISARIOTIN F]	60.4 µM (≈ 25 µg/mL)	5.1 µM	15.8 µM	2.4 µM	1.6 µM	2.9 µM	13.9 µM	–
CCCCCCCCC/C=C/C(=O)N[C@H]1C[C@@]2(O)C(=O)[C@@H]([C@H]1O)[C@H](OC)[C@@H]1O[C@@H]12	–	–	–	–	–	–	–	IC50 (KB; kb): Not Active; IC50 ([2]; bc): Not Active; IC50 (NCI-H187; nci-h187): Not Active; IC50 (Vero; vero): Not Active
C[C@@H]1[C@H](O)[C@@H](C)/C=C/C=C/C=C/C=C/C=C/C=C/C=C/[C@H](O[C@@H]2O[C@H](C)[C@@H](O)[C@H](N)[C@@H]2O)C[C@@H]2O[C@](O)(C[C@@H](O)C[C@@H](O)[C@H](O)CC[C@@H](O)C[C@@H](O)CC(=O)O[C@H]1C)C[C@H](O)[C@H]2C(=O)O [AMPHOTERICIN B]	–	–	–	–	–	–	0.03 µM	–
